According to ChEMBL document CHEMBL2311439, “New bis-thiazolium analogues as potential antimalarial agents: design, synthesis, and biological evaluation” (J Med Chem, 2013):

Columns and labels:
[1] = test system: Mus musculus; assay: Toxicity in ip dosed Swiss mouse administered for 4 days measured on day 5; type: organism-based; settings: in vivo, 96 h
[2] = test system: Plasmodium vinckei petteri; assay: Antimalarial activity against Plasmodium vinckei petteri 279BY infected in Swiss mouse administered as ip qd for 4 days measured on day 5; type: functional
In short: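 Female Swiss mice infected intravenously with 10⁷ P. vinckei petteri 279BY parasites (parasitemia 0.5−1% on day 1). Compounds in DMSO, 0.9% NaCl or intralipid/DMSO (90/10) given ip once daily on days 1−4 postinfection. Parasitemia read on day 5. ED₅₀ is the dose giving 50% parasitemia inhibition, determined only when parasitemia fell by at least 85%. Three mice per dose.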

[3] = test system: Plasmodium falciparum; assay: Antiplasmodial activity against Plasmodium falciparum Nigeria infected in human erythrocytes assessed as incorporation of [3H]hypoxanthine after 48 hrs; type: functional, organism-based
In short: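 Nigerian-strain P. falciparum-infected erythrocytes at 1.5% final hematocrit and 0.6% parasitemia, grown in Hepes-buffered RPMI 1640 with 10% AB human serum. Drugs dissolved in DMSO, final DMSO ≤0.25%. Modified Desjardins test: [³H]hypoxanthine incorporation measured after 48 h drug contact. IC₅₀ is the concentration giving 50% growth inhibition. Two independent experiments.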

[4] = Therapeutic index, ratio of ED50 for human Jurkat cells to IC50 for Plasmodium falciparum Nigeria infected in human erythrocytes; type: cell-based
[5] = test system: Jurkat; assay: Cytotoxicity against human Jurkat cells after 24 hrs by [3H]thymidine incorporation assay; type: cell-based
In short: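 Human Jurkat lymphoblasts exposed to compounds for 24 h, then [³H]thymidine added to gauge viability. Values are means of two independent experiments run in duplicate, differing by less than 40%.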

[6] = Oral bioavailability in Sprague-Dawley rat at 12 mg/kg; type: ADME, organism-based; settings: in vivo

SMILES | IC50 [3] [nM] | ED50 [2] [mg/kg] | other results
COCCc1sc[n+](CCOc2ccc(C(=O)c3ccc(OCC[n+]4csc(CCOC)c4C)cc3)cc2)c1C.[Cl-].[Cl-] | 80 | > 2 | Activity [1]: Non-toxic
COCCc1sc[n+](CC#Cc2ccc(C#CC[n+]3csc(CCOC)c3C)cc2)c1C | 420 | – | –
Cc1c(CCOCc2cn(CCc3sc[n+](Cc4ccccc4)c3C)nn2)sc[n+]1Cc1ccccc1 | 640 | – | –
Cc1c(CCOCc2cn(CCc3sc[n+](C)c3C)nn2)sc[n+]1C | 10000 | – | –
COCCc1sc[n+](Cc2ccc(OCCCCCOc3ccc(C[n+]4csc(CCOC)c4C)cc3)cc2)c1C.[Cl-].[Cl-] | 313 | > 0.4 | –
Cc1c(CCO)sc[n+]1CCCCc1ccc(CCCC[n+]2csc(CCO)c2C)c2ccccc12.[Cl-].[Cl-] | 6.7 | > 0.6 | –
Cc1c(CCO)sc[n+]1CCOc1ccc(Cc2ccc(OCC[n+]3csc(CCO)c3C)cc2)cc1.[Cl-].[Cl-] | 22 | > 1 | –
C/C(=C1\CCOC(=O)S1)N(C=O)CCCCCCCCCCCCN(C=O)/C(C)=C1\CCOC(=O)S1 | – | – | bioavailability [6]: 15%
Cc1c(CCO)sc[n+]1CC#Cc1ccc(C#CC[n+]2csc(CCO)c2C)cc1 | 1250 | – | –
Cc1c(CCO)sc[n+]1CCCCc1ccc(CCCC[n+]2csc(CCO)c2C)cc1.[Cl-].[Cl-] | 20.5 | 1.2 | –
Cc1c(CCOCCCCCCOCCc2sc[n+](Cc3ccccc3)c2C)sc[n+]1Cc1ccccc1 | 15 | – | –
Cc1c(CCO)sc[n+]1CCCc1ccc(CCC[n+]2csc(CCO)c2C)cc1.[Cl-].[Cl-] | 77.5 | > 0.5 | –
Cc1c(CCOCCCCCCOCCc2sc[n+](C)c2C)sc[n+]1C | 120 | – | –
COCCc1sc[n+](CCOc2ccc(-c3ccc(OCC[n+]4csc(CCOC)c4C)cc3)cc2)c1C.[Br-].[Br-] | 18.5 | > 0.6 | –
Cc1c(CCO)sc[n+]1CCCCCCCCCCCC[n+]1csc(CCO)c1C.[Br-].[Br-] [ALBITIAZOLIUM BROMIDE] | – | 0.2 | selectivity ratio [4]: 150000; IC50 [5]: 347000 nM
Cc1c(CCO)sc[n+]1CCC#Cc1ccc(C#CCC[n+]2csc(CCO)c2C)cc1 | 173 | – | –
COCCc1sc[n+](CCOc2ccc(Cc3ccc(OCC[n+]4csc(CCOC)c4C)cc3)cc2)c1C.[Cl-].[Cl-] | 22.5 | > 1 | –

Continued, in another order:

IC50 [3] [nM] | SMILES | ED50 [2] [mg/kg] | other results
16.5 | Cc1c(CCO)sc[n+]1CCCCc1ccc(CCCC[n+]2csc(CCO)c2C)s1.[Cl-].[Cl-] | > 0.6 | –
2.5 | COCCc1sc[n+](CCCCc2ccc(-c3ccc(CCCC[n+]4csc(CCOC)c4C)cc3)cc2)c1C.[Cl-].[Cl-] | 0.7 | –
1200 | COCCc1sc[n+](CCCCCn2cc(CCC[n+]3csc(CCOC)c3C)nn2)c1C | – | –
8.3 | COCCc1sc[n+](CCCCc2ccc(CCCC[n+]3csc(CCOC)c3C)cc2)c1C.[Cl-].[Cl-] | 0.13 | Activity [1]: Non-toxic
6.3 | COCCc1sc[n+](CCCCc2ccc3ccc(CCCC[n+]4csc(CCOC)c4C)cc3c2)c1C.[Cl-].[Cl-] | 0.5 | selectivity ratio [4]: 170000; IC50 [5]: 465000 nM
2.1 | COCCc1sc[n+](CCCCc2ccc(CCCC[n+]3csc(CCOC)c3C)c3ccccc23)c1C.[Cl-].[Cl-] | > 0.6 | –
9 | COCCc1sc[n+](CCCCc2cccc(CCCC[n+]3csc(CCOC)c3C)c2)c1C.[Cl-].[Cl-] | > 1 | –
7000 | COCCc1sc[n+](CCCc2cn(CCc3sc[n+](Cc4ccccc4)c3C)nn2)c1C | – | –
36.5 | COCCc1sc[n+](CCCc2ccc(CCC[n+]3csc(CCOC)c3C)cc2)c1C.[Cl-].[Cl-] | > 1 | –
8200 | COCCc1sc[n+](CCCc2cn(CCc3sc[n+](C)c3C)nn2)c1C | – | –
2.7 | COCCc1sc[n+](CCCCc2ccc(CCCC[n+]3csc(CCOC)c3C)s2)c1C.[Cl-].[Cl-] | 0.28 | IC50 [5]: 63000 nM
